What was measured:
[1] = test system: PC-3M; test: Anticancer activity in human PC-3M cells expressing PTB/GFP fusion protein assessed as perinucleolar compartment disassembly and measured after 24 hrs by Hoechst 33342 staining based microscopic method; format: functional, cell-based; conditions: read-out: IC50
Procedure, shortened: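 Imaged by high-content microscopy. Nuclei with PNC spots ≥3 and >0 scored positive. PNC prevalence % = PNC-positive nuclei/total nuclei ×100, normalized to DMSO (0% activity) and 0% PNC (−100%). IC50 from concentration-response.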

[2] = Cytotoxicity against human PC-3M cells expressing PTB/GFP fusion protein assessed as reduction in ATP level and measured after 24 to 48 hrs by ATPlite luminescence assay; format: toxicity, cell-based

COc1cccc2c1C(=O)c1c(O)c3c(c(O)c1C2=O)C[C@@](O)(C(=O)CO)C[C@@H]3O[C@H]1C[C@H](N)[C@H](O)[C@H](C)O1 [DOXORUBICIN]
IC50 [1]: 0.86 µM
IC50 [2]: 0.66 µM

Reference: ChEMBL document CHEMBL5154945, “Discovery and Optimization of Pyrrolopyrimidine Derivatives as Selective Disruptors of the Perinucleolar Compartment, a Marker of Tumor Progression toward Metastasis” (J Med Chem, 2022)
